Assay results gathered from unrelated publications.
RPS6KA6: Ribosomal protein S6 kinase alpha-6 (RPS6KA6, Homo sapiens, UniProt Q9UK32)
RPS6KA6 N-terminal kinase domain: Ribosomal protein S6 kinase alpha-6, N-terminal kinase domain (RPS6KA6, Homo sapiens, UniProt Q9UK32)
RPS6KA6 C-terminal kinase domain: Ribosomal protein S6 kinase alpha-6, C-terminal kinase domain (RPS6KA6, Homo sapiens, UniProt Q9UK32)

Compound	target	read-out	action	technique	tested at	quantity	value
CC(C)(C)c1nc2c(s1)c1nc(N)ncc1c1ccc(NS(=O)(=O)c3c(F)cccc3F)c(F)c12	RPS6KA6	enzyme activity	inhibitor	radiometric	1 µM	remaining activity	97%
O=C(Nc1cnn(-c2csc(C(=O)NC3COC3)c2)c1)Nc1ccccc1Cl	RPS6KA6	enzyme activity	inhibitor		5 µM	remaining activity	107%
Cc1ccc(Nc2nccc(N(C)c3ccc4c(C)n(C)nc4c3)n2)cc1S(N)(=O)=O	RPS6KA6	enzyme activity	inhibitor		0.5 µM	remaining activity	96.8%
C[C@H](NC(=O)c1cnc2n1[C@](C)(Cc1ccc(C#N)cc1)C(=O)N2c1cc(Cl)c(F)c(Cl)c1)C(=O)NC1(c2ccccn2)CC1	RPS6KA6 N-terminal kinase domain	cell-free assay		competition with immobilised ligand	1 µM	remaining binding	91%
CNC(=O)c1cc(Oc2ccc(NC(=O)Nc3ccc(Cl)c(C(F)(F)F)c3)cc2)ccn1	RPS6KA6	enzyme activity	inhibitor		0.3 µM	inhibition	-29%
N#CC1c2c([nH]c3c(Cl)c(Cl)ccc23)C(=O)NC12CCCCC2 (racemic)	RPS6KA6	thermal stability		DSF	10 µM	ΔTm	1.6 °C
C[S+]([O-])c1ccc(-c2nc(-c3ccncc3)c(-c3ccc(F)cc3)[nH]2)cc1 (stereo not drawn)	RPS6KA6	cell-free assay			0.5 µM	remaining signal	110%
Cn1c2c(c3ccc(Cl)c(Cl)c31)C(C#N)C1(CCCCC1)NC2=O (racemic)	RPS6KA6	thermal stability		DSF	10 µM	ΔTm	0 °C
Cc1sc(C(=O)NC2COC2)cc1-n1cc(NC(=O)Nc2c(F)cccc2Cl)cn1	RPS6KA6	enzyme activity	inhibitor		10 µM	remaining activity	116%
Cc1nc(Cc2cccc(C(F)(F)F)c2)sc1-c1ccc(C(N)=O)nc1	RPS6KA6 N-terminal kinase domain	cell-free assay		competition with immobilised ligand	1 µM	remaining binding	91%
COc1cc2ncnc(Nc3ccc(Oc4ccccc4)cc3C)c2cc1OC	RPS6KA6	enzyme activity	inhibitor		1 µM	inhibition	7%
CCC(=N\O)/C(C)=C/c1ccc(F)cc1	RPS6KA6 C-terminal kinase domain	cell-free assay		competition with immobilised ligand	1 µM	remaining binding	94%
Nc1nc(Nc2ccc(S(N)(=O)=O)cc2)nn1C(=O)c1c(F)cccc1F	RPS6KA6	cell-free assay			0.5 µM	remaining signal	24.7%
CC/C(=N\NC(=O)NCc1cccc(O)c1)c1ccc(O)c(C)c1O	RPS6KA6	enzyme activity	inhibitor		0.1 µM	inhibition	66.4%
CC(C)(O)[C@H]1CC[C@H](Nc2ccc3ncc(-c4cccc(C(F)(F)F)c4)n3n2)CC1	RPS6KA6	enzyme activity	inhibitor		1 µM	remaining activity	91.7%
Nc1ncnc2occ(-c3ccc(NC(=O)Nc4cc(C(F)(F)F)ccc4F)cc3)c12	RPS6KA6 C-terminal kinase domain	cell-free assay	inhibitor		20 µM	remaining signal	18%
Oc1ccc(-c2nc(-c3ccncc3)c(-c3ccc(F)cc3)[nH]2)cc1	RPS6KA6	cell-free assay			0.5 µM	remaining signal	110%
CN1CCC2(CC1)NC(=O)c1c(c3ccc(Cl)c(Cl)c3n1C)C2C#N (racemic)	RPS6KA6	thermal stability		DSF	10 µM	ΔTm	0 °C
COc1ccc2cc(OCC3(C(=O)O)CN(C(=O)c4ccc(F)cc4)C3)ccc2c1	RPS6KA6 N-terminal kinase domain	cell-free assay		competition with immobilised ligand	1 µM	remaining binding	77%
Cc1cc(NC(=O)c2cccc3cc(-c4cccc5[nH]nc(N)c45)ccc23)ccc1F	RPS6KA6	enzyme activity	inhibitor		0.1 µM	activity vs control	94%
CCOCCn1cc(C(=O)Nc2ccc(-n3nc(-c4cccnc4)cc3C(F)(F)F)cn2)ccc1=O	RPS6KA6 C-terminal kinase domain	cell-free assay		competition with immobilised ligand	1 µM	remaining binding	100%
O=C1NC(=O)c2cc(Nc3ccc(F)cc3)c(Nc3ccc(F)cc3)cc21	RPS6KA6	cell-free assay			0.5 µM	remaining signal	97.4%
Cc1ccc(C(=O)Nc2ccc(CN3CCN(C)CC3)c(C(F)(F)F)c2)cc1C#Cc1cnc2cccnn12	RPS6KA6	enzyme activity	inhibitor		23.5 nM	remaining activity	93%
O=C(NCc1ncc(C(F)(F)F)cc1Cl)c1ccc2c(c1)C1(CCS(=O)(=O)CC1)[C@@H](C1CC1)N2S(=O)(=O)c1ccc(F)cc1	RPS6KA6 C-terminal kinase domain	cell-free assay		competition with immobilised ligand	1 µM	remaining binding	100%
Cn1c2c(Cl)c(Cl)ccc2c2cc(N)[nH]c(=O)c21	RPS6KA6	thermal stability		DSF	10 µM	ΔTm	3.3 °C
Cc1ccc(NC(=O)c2ccc(C)c(C(F)(F)F)c2)cc1C#Cc1nn(C2CCC(O)CC2)c2ncnc(N)c12 (stereo not drawn)	RPS6KA6	cell-free assay			10 µM	remaining signal	44%
CS(=O)(=O)NCC[C@H](NC(=O)c1cncc2c1cnn2-c1ccc(F)cc1)c1ccnc(S(C)(=O)=O)c1	RPS6KA6 N-terminal kinase domain	cell-free assay		competition with immobilised ligand	1 µM	remaining binding	99%
O=C1Nc2ccc(Cl)cc2C1=Cc1cc(Cl)c(O)c(Cl)c1	RPS6KA6	cell-free assay			0.5 µM	remaining signal	78.5%
Cn1c2c(c3ccc(Cl)c(Cl)c31)C(C#N)C1(CCOCC1)NC2=O (stereo not drawn)	RPS6KA6	thermal stability		DSF	10 µM	ΔTm	0.1 °C
CO[C@@H](C)c1c(Nc2ccc([C@H](N(C)C(=O)C3CCS(=O)(=O)CC3)C(F)(F)F)cc2)cnc2cc(Cl)nn12	RPS6KA6 C-terminal kinase domain	cell-free assay		competition with immobilised ligand	1 µM	remaining binding	91%
